Molecular target: T1, Neuronal acetylcholine receptor; alpha3/beta4 (Homo sapiens, UniProt P30926+P32297)
Test: Recovery from Ach evoked currents at alpha3-beta4 nicotinic acetylcholine receptor at 20 uM
Assay type: functional
Settings: not given
Method in brief: (§1)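 HEK293 cells transiently co-transfected with nAChR α3 and β4 cDNAs plus EGFP; EGFP-positive cells recorded 12–36 h later by whole-cell voltage clamp at -70 mV. Pipette: CsCl/CsF/HEPES/EGTA, pH 7.2; bath: NaCl/KCl/HEPES/glucose, pH 7.3. Each compound was co-applied at 20 µM (one at 18 µM) with 1 mM ACh. Reported: percent inhibition, rate of inhibition and percent recovery, as mean ± SEM.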

T1 sequence (P30926 whole entry): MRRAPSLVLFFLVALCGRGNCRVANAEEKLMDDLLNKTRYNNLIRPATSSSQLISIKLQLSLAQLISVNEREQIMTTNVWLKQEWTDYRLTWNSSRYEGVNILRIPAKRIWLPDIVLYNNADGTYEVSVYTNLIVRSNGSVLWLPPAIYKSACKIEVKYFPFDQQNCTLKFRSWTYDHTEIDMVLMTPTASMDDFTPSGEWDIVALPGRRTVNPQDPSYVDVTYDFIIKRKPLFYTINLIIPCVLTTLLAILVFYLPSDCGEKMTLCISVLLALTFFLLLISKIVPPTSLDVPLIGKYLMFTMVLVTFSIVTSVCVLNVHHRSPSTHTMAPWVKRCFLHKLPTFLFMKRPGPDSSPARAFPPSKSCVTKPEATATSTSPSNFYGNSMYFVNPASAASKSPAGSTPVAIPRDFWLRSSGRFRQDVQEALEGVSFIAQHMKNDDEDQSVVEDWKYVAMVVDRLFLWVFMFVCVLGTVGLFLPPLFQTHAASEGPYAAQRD
T1 sequence (P32297 whole entry): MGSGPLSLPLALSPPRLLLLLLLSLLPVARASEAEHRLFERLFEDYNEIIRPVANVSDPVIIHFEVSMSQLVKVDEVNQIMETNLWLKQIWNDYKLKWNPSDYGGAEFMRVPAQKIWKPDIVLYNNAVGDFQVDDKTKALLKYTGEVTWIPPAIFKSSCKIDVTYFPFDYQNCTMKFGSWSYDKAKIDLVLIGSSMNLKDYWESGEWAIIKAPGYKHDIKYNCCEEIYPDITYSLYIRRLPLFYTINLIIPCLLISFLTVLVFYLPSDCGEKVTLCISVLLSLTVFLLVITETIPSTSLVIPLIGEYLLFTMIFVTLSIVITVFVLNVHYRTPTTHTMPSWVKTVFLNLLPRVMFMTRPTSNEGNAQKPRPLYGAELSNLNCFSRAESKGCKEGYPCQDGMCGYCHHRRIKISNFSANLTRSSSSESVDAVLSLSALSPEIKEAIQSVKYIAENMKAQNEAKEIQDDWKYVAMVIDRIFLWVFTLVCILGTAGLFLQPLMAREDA

| SMILES | Recovery [%] |
| --- | --- |
| COCC[C@H]1CC2CN3CCc4c([nH]c5ccccc45)[C@](C(=O)NCCO)(C2)[C@H]13 | 80 |
| COCC[C@H]1CC2CN3CCc4c([nH]c5ccccc45)[C@](C(=O)OCCNC(C)=O)(C2)[C@H]13 | 45 |

Molecular target: T1, Neuronal acetylcholine receptor; alpha3/beta4
Test: Rate of inhibition of Ach evoked currents at Nicotinic acetylcholine receptor alpha3-beta4 by 18 uM concentration
Assay type: functional
Settings: not given
Method in brief: as §1

| SMILES | Rate of inhibition [s⁻¹] |
| --- | --- |
| COC(=O)[C@@]12CC3C[C@H](CCO)[C@@H]1N(CCc1c2[nH]c2ccccc12)C3 | 6.5 |

Test system: not listed separately
Test: Relative inhibition index (RI) was determined as the % recovery / (rate of inhibition) and is expressed relative to Compound 3
Assay type: functional
Settings: not given
Method in brief: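 Read from the same α3β4 whole-cell ACh (1 mM) co-application recordings. The index is percent recovery divided by rate of inhibition, normalised to the parent reference ligand. Values below 1.0 mean lower Ki; values above 1.0 mean higher Ki.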

| SMILES | RI |
| --- | --- |
| COCCNC(=O)[C@@]12CC3C[C@H](CCOC)[C@@H]1N(CCc1c2[nH]c2ccccc12)C3 | 2.3 |
| COC(=O)[C@@]12CC3C[C@H](CCO)[C@@H]1N(CCc1c2[nH]c2ccccc12)C3 | 5.4 |
| COCC[C@H]1CC2CN3CCc4c([nH]c5ccccc45)[C@](C(=O)OC)(C2)[C@H]13 [18-METHOXYCORONARIDINE] | 1 |
| COCC[C@H]1CC2CN3CCc4c([nH]c5ccccc45)[C@](C(=O)NCCN(C)C)(C2)[C@H]13 | 3.9 |
| COCC[C@H]1CC2CN3CCc4c([nH]c5ccccc45)[C@](C(=O)NCCO)(C2)[C@H]13 | 4.7 |
| COCC[C@H]1CC2CN3CCc4c([nH]c5ccccc45)[C@](C(=O)OCCNC(C)=O)(C2)[C@H]13 | 3.1 |

Molecular target: Mu-type opioid receptor (Cavia porcellus) (UniProt P97266)
Test: Inhibitory activity was determined against Opioid receptor mu 1 from guinea pig brain membranes at 1 uM concentration, using 0.25 nM of [3H]DAMGO radioligand
Settings: Membrane
Method in brief: (§2)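 Guinea pig brain membranes (0.5 mg protein/sample) were incubated at 25 °C in 50 mM Tris-HCl, pH 7.5, with receptor-specific radioligand and compound at 1 µM. Nonspecific binding was defined with 10 µM naloxone. Values are the mean ± SE of three separate experiments, each run in triplicate.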

Chain of Mu-type opioid receptor (Cavia porcellus) (P97266 whole entry): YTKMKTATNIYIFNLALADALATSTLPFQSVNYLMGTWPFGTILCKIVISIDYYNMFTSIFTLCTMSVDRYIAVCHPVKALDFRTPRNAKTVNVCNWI

| SMILES | inhibition [%] |
| --- | --- |
| COC(=O)[C@@]12CC3C[C@H](CCOCc4ccccc4)[C@@H]1N(CCc1c2[nH]c2ccccc12)C3 | 12 |

Molecular target: T1, Neuronal acetylcholine receptor; alpha3/beta4
Test: Inhibition of Ach evoked currents at alpha3-beta4 nicotinic acetylcholine receptor by 20 uM concentration
Assay type: functional
Settings: not given
Method in brief: as §1

| SMILES | inhibition [%] |
| --- | --- |
| COCCNC(=O)[C@@]12CC3C[C@H](CCOC)[C@@H]1N(CCc1c2[nH]c2ccccc12)C3 | 96 |
| COCC[C@H]1CC2CN3CCc4c([nH]c5ccccc45)[C@](C(=O)NCCN(C)C)(C2)[C@H]13 | 93 |
| COCC[C@H]1CC2CN3CCc4c([nH]c5ccccc45)[C@](C(=O)NCCO)(C2)[C@H]13 | 85 |
| COCC[C@H]1CC2CN3CCc4c([nH]c5ccccc45)[C@](C(=O)OCCNC(C)=O)(C2)[C@H]13 | 95 |

Molecular target: T1, Neuronal acetylcholine receptor; alpha3/beta4
Test: Rate of inhibition of Ach evoked currents at Nicotinic acetylcholine receptor alpha3-beta4 by 20 uM concentration
Assay type: functional
Settings: not given
Method in brief: as §1

| SMILES | Rate of inhibition [s⁻¹] |
| --- | --- |
| COC(=O)[C@@]12CC3C[C@H](CCOCc4ccccc4)[C@@H]1N(CCc1c2[nH]c2ccccc12)C3 | 2.2 |
| COCC[C@H]1CC2CN3CCc4c([nH]c5ccccc45)[C@](C(=O)OC)(C2)[C@H]13 [18-METHOXYCORONARIDINE] | 5.5 |

Molecular target: T1, Neuronal acetylcholine receptor; alpha3/beta4
Test: Recovery from Ach evoked currents at Nicotinic acetylcholine receptor alpha3-beta4 at 20 uM concentration
Assay type: functional
Settings: not given
Method in brief: as §1

| SMILES | Recovery [%] |
| --- | --- |
| COC(=O)[C@@]12CC3C[C@H](CCOCc4ccccc4)[C@@H]1N(CCc1c2[nH]c2ccccc12)C3 | 0 |
| COCC[C@H]1CC2CN3CCc4c([nH]c5ccccc45)[C@](C(=O)OC)(C2)[C@H]13 [18-METHOXYCORONARIDINE] | 12 |

Molecular target: T1, Neuronal acetylcholine receptor; alpha3/beta4
Test: Inhibition of Ach evoked currents at Nicotinic acetylcholine receptor alpha3-beta4 by 18 uM concentration
Assay type: functional
Settings: not given
Method in brief: as §1

| SMILES | inhibition [%] |
| --- | --- |
| COC(=O)[C@@]12CC3C[C@H](CCO)[C@@H]1N(CCc1c2[nH]c2ccccc12)C3 | 98 |

Molecular target: T1, Neuronal acetylcholine receptor; alpha3/beta4
Test: Recovery from Ach evoked currents at alpha3-beta4 nicotinic acetylcholine receptor at 20 uM concentration
Assay type: functional
Settings: not given
Method in brief: as §1

| SMILES | Recovery [%] |
| --- | --- |
| COCCNC(=O)[C@@]12CC3C[C@H](CCOC)[C@@H]1N(CCc1c2[nH]c2ccccc12)C3 | 46 |
| COCC[C@H]1CC2CN3CCc4c([nH]c5ccccc45)[C@](C(=O)NCCN(C)C)(C2)[C@H]13 | 81 |

Molecular target: Mu-type opioid receptor (Cavia porcellus) (UniProt P97266)
Test: Inhibition of [3H]DAMGO binding to Opioid receptor mu 1 from guinea pig brain membranes
Set-up: concentration or dose not given beside the values
Settings: concentration not given here
Method in brief: as §2

| SMILES | inhibition [%] |
| --- | --- |
| COCCNC(=O)[C@@]12CC3C[C@H](CCOC)[C@@H]1N(CCc1c2[nH]c2ccccc12)C3 | 10 |
| COC(=O)[C@@]12CC3C[C@H](CCO)[C@@H]1N(CCc1c2[nH]c2ccccc12)C3 | 15 |
| COCC[C@H]1CC2CN3CCc4c([nH]c5ccccc45)[C@](C(=O)OC)(C2)[C@H]13 [18-METHOXYCORONARIDINE] | 50 |
| COCC[C@H]1CC2CN3CCc4c([nH]c5ccccc45)[C@](C(=O)NCCCCCCNC(=O)CCCC[C@@H]4SCC5NC(=O)NC54)(C2)C13 (stereo partly specified) | 19 |
| COCC[C@H]1CC2CN3CCc4c([nH]c5ccccc45)[C@](C(=O)NCCN(C)C)(C2)[C@H]13 | 4 |
| COCC[C@H]1CC2CN3CCc4c([nH]c5ccccc45)[C@](C(=O)NCCO)(C2)[C@H]13 | 7 |
| COCC[C@H]1CC2CN3CCc4c([nH]c5ccccc45)[C@](C(=O)OCCNC(C)=O)(C2)[C@H]13 | 0 |

Molecular target: T1, Neuronal acetylcholine receptor; alpha3/beta4
Test: Inhibition of Ach evoked currents at Nicotinic acetylcholine receptor alpha3-beta4 by 20 uM concentration
Assay type: functional
Settings: not given
Method in brief: as §1

| SMILES | inhibition [%] |
| --- | --- |
| COC(=O)[C@@]12CC3C[C@H](CCOCc4ccccc4)[C@@H]1N(CCc1c2[nH]c2ccccc12)C3 | 64 |
| COCC[C@H]1CC2CN3CCc4c([nH]c5ccccc45)[C@](C(=O)OC)(C2)[C@H]13 [18-METHOXYCORONARIDINE] | 98 |

Molecular target: T1, Neuronal acetylcholine receptor; alpha3/beta4
Test: Recovery from Ach evoked currents at Nicotinic acetylcholine receptor alpha3-beta4 at 18 uM concentration
Assay type: functional
Settings: not given
Method in brief: as §1

| SMILES | Recovery [%] |
| --- | --- |
| COC(=O)[C@@]12CC3C[C@H](CCO)[C@@H]1N(CCc1c2[nH]c2ccccc12)C3 | 73 |

Molecular target: Mu-type opioid receptor (Cavia porcellus, UniProt P97266)
Test: Binding affinity was determined against Opioid receptor mu 1 from guinea pig brain membranes
Settings: not given

Chain of Mu-type opioid receptor (P97266 whole entry): as above

| SMILES | Ki [nM] |
| --- | --- |
| COCC[C@H]1CC2CN3CCc4c([nH]c5ccccc45)[C@](C(=O)OC)(C2)[C@H]13 [18-METHOXYCORONARIDINE] | 1100 |

Molecular target: T1, Neuronal acetylcholine receptor; alpha3/beta4
Test: Rate of inhibition of Ach evoked currents at alpha3-beta4 nicotinic acetylcholine receptor by 20 uM concentration
Assay type: functional
Settings: not given
Method in brief: as §1

| SMILES | Rate of inhibition [s⁻¹] |
| --- | --- |
| COCCNC(=O)[C@@]12CC3C[C@H](CCOC)[C@@H]1N(CCc1c2[nH]c2ccccc12)C3 | 9.2 |
| COCC[C@H]1CC2CN3CCc4c([nH]c5ccccc45)[C@](C(=O)NCCN(C)C)(C2)[C@H]13 | 9.5 |
| COCC[C@H]1CC2CN3CCc4c([nH]c5ccccc45)[C@](C(=O)NCCO)(C2)[C@H]13 | 7.9 |
| COCC[C@H]1CC2CN3CCc4c([nH]c5ccccc45)[C@](C(=O)OCCNC(C)=O)(C2)[C@H]13 | 6.7 |

Molecular target: T1, Neuronal acetylcholine receptor; alpha3/beta4
Test: Binding affinity towards Nicotinic acetylcholine receptor alpha3-beta4 determined from kinetic measures of koff/kon
Assay type: protein-complex assay
Settings: not given
Method in brief: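 Ki was estimated as koff/kon from α3β4 whole-cell recordings with drug at 20 µM co-applied with 1 mM ACh. koff was taken from the rate of recovery and kon from the rate of inhibition.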

| SMILES | Ki [nM] |
| --- | --- |
| COCC[C@H]1CC2CN3CCc4c([nH]c5ccccc45)[C@](C(=O)OC)(C2)[C@H]13 [18-METHOXYCORONARIDINE] | 700 |

Molecular target: Kappa-type opioid receptor (Cavia porcellus) (UniProt P41144)
Test: Inhibition of [3H]U-69593 binding to Opioid receptor kappa 1 from guinea pig brain membranes
Set-up: concentration or dose not given beside the values
Settings: concentration not given here
Method in brief: as §2

Chain of Kappa-type opioid receptor (Cavia porcellus) (P41144 whole entry): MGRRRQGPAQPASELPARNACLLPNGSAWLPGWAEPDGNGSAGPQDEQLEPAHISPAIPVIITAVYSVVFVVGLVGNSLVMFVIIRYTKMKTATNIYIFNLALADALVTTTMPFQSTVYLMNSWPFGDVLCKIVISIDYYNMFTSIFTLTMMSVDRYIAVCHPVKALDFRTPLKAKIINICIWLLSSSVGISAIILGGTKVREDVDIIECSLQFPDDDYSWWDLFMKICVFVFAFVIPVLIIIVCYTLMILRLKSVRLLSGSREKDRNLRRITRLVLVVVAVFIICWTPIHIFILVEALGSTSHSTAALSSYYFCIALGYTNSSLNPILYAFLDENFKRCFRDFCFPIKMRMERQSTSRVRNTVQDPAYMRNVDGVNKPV

| SMILES | inhibition [%] |
| --- | --- |
| COC(=O)[C@@]12CC3C[C@H](CCOCc4ccccc4)[C@@H]1N(CCc1c2[nH]c2ccccc12)C3 | 6 |
| COCCNC(=O)[C@@]12CC3C[C@H](CCOC)[C@@H]1N(CCc1c2[nH]c2ccccc12)C3 | 6 |
| COC(=O)[C@@]12CC3C[C@H](CCO)[C@@H]1N(CCc1c2[nH]c2ccccc12)C3 | 4 |
| COCC[C@H]1CC2CN3CCc4c([nH]c5ccccc45)[C@](C(=O)OC)(C2)[C@H]13 [18-METHOXYCORONARIDINE] | 20 |
| COCC[C@H]1CC2CN3CCc4c([nH]c5ccccc45)[C@](C(=O)NCCCCCCNC(=O)CCCC[C@@H]4SCC5NC(=O)NC54)(C2)C13 (stereo partly specified) | 9 |
| COCC[C@H]1CC2CN3CCc4c([nH]c5ccccc45)[C@](C(=O)NCCN(C)C)(C2)[C@H]13 | 11 |
| COCC[C@H]1CC2CN3CCc4c([nH]c5ccccc45)[C@](C(=O)NCCO)(C2)[C@H]13 | 9 |
| COCC[C@H]1CC2CN3CCc4c([nH]c5ccccc45)[C@](C(=O)OCCNC(C)=O)(C2)[C@H]13 | 3 |

Molecular target: Kappa-type opioid receptor (Cavia porcellus, UniProt P41144)
Test: Binding affinity was determined against Opioid receptor kappa 1 from guinea pig brain membranes
Settings: not given

Chain of Kappa-type opioid receptor (P41144 whole entry): as above

| SMILES | Ki [nM] |
| --- | --- |
| COCC[C@H]1CC2CN3CCc4c([nH]c5ccccc45)[C@](C(=O)OC)(C2)[C@H]13 [18-METHOXYCORONARIDINE] | 5100 |

Source: ChEMBL document CHEMBL1145812, “Synthesis and biological evaluation of 18-methoxycoronaridine congeners. Potential antiaddiction agents” (J Med Chem, 2003)
